In ChEMBL document CHEMBL3045103, “Antimicrobial and antiurease activities of newly synthesized morpholine derivatives containing an azole nucleus” (Med Chem Res, 2013):
Active and inactive are the calls of the source.

Assays:
Type in all cases: functional
Pseudomonas aeruginosa = experiment: Antibacterial activity against Pseudomonas aeruginosa ATCC 43288 after 18 to 24 hr by double microdilution method
Summary of the method: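 Double microdilution in Mueller–Hinton broth, pH 7.3; plates incubated 18–24 h at 35 °C; MIC (μg/mL) determined. Compounds dissolved in hexane as 20.000 μg/mL stock.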

Enterococcus faecalis = experiment: Antibacterial activity against Enterococcus faecalis ATCC 29212 after 18 to 24 hr by double microdilution method
Summary of the method: (§1)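 Compounds dissolved in […] as 20.000 μg/mL stock solutions. Tested quantitatively by double microdilution in Mueller–Hinton broth at pH 7.3, with plates incubated 18–24 h at 35 °C. Read-out is the minimal inhibition concentration (MIC) in μg/mL.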

Staphylococcus aureus = experiment: Antibacterial activity against Staphylococcus aureus ATCC 25923 after 18 to 24 hr by double microdilution method; summary of the method: as §1
Bacillus cereus = experiment: Antibacterial activity against Bacillus cereus 702 Roma after 18 to 24 hr by double microdilution method; summary of the method: as §1
[1] = system: Yersinia pseudotuberculosis; experiment: Antibacterial activity against Yersinia pseudotuberculosis ATCC 911 after 18 to 24 hr by double microdilution method; summary of the method: as §1
[2] = system: Mycolicibacterium smegmatis; experiment: Antibacterial activity against Mycobacterium smegmatis ATCC 607 after 48 to 72 hr by double microdilution method
Summary of the method: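 Compounds dissolved in hexane as 20.000 μg/mL stock solutions. MIC (μg/mL) determined quantitatively by double microdilution, using Brain Heart Infusion broth as the growth medium for M. smegmatis.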

Measured: MIC

O=C(CNc1ccc(N2CCOCC2)nc1)N/N=C1\SCC(=O)N1c1ccccc1
inactive: Pseudomonas aeruginosa | Enterococcus faecalis | Staphylococcus aureus | Bacillus cereus | [1] | [2]

O=C(CNc1ccc(N2CCOCC2)nc1)N/N=C/c1ccc(Br)cc1
inactive: Pseudomonas aeruginosa | Enterococcus faecalis | Staphylococcus aureus | Bacillus cereus | [1]

Sc1nnc(CNc2ccc(N3CCOCC3)nc2)o1
inactive: Pseudomonas aeruginosa | Enterococcus faecalis | Staphylococcus aureus | Bacillus cereus | [1] | [2]

Sc1nnc(CNc2ccc(N3CCOCC3)nc2)n1-c1ccccc1
inactive: Pseudomonas aeruginosa | Enterococcus faecalis | Staphylococcus aureus | Bacillus cereus | [1]

O=C(CNc1ccc(N2CCOCC2)nc1)N/N=C/C=C/c1ccccc1
inactive: Pseudomonas aeruginosa | Enterococcus faecalis | Staphylococcus aureus | Bacillus cereus | [1] | [2]

CCOC(=O)CNc1ccc(N2CCOCC2)nc1
inactive: Pseudomonas aeruginosa | Enterococcus faecalis | Staphylococcus aureus | Bacillus cereus | [1]

O=C(CNc1ccc(N2CCOCC2)nc1)NNC(=S)Nc1ccccc1
inactive: Pseudomonas aeruginosa | Enterococcus faecalis | Staphylococcus aureus | Bacillus cereus | [1]

O=C(CNc1ccc(N2CCOCC2)nc1)N/N=c1\sc(-c2ccc(Cl)cc2)cn1-c1ccccc1
inactive: Pseudomonas aeruginosa | Enterococcus faecalis | Staphylococcus aureus | Bacillus cereus | [1] | [2]

NNC(=O)CNc1ccc(N2CCOCC2)nc1
inactive: Pseudomonas aeruginosa | Enterococcus faecalis | Staphylococcus aureus | Bacillus cereus | [1]
